This note sets out measurements from ChEMBL document CHEMBL1142545, “1,3-Dialkyl-8-(hetero)aryl-9-OH-9-deazaxanthines as potent A2B adenosine receptor antagonists: design, synthesis, structure-affinity and structure-selectivity relationships” (Bioorg Med Chem, 2008).

Data set [1] concerns the target T1, Adenosine receptor A2b (Homo sapiens, UniProt P29275).
T1 sequence (P29275 whole entry): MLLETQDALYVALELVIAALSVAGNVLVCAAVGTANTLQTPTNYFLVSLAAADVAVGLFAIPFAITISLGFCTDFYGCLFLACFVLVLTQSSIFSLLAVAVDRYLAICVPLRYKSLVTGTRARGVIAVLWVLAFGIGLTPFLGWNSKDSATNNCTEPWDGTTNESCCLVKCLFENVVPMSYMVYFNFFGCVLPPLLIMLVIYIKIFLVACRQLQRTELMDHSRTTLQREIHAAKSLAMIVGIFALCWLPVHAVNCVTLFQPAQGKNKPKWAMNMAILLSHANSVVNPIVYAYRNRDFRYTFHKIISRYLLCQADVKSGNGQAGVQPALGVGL
In words: Displacement of [3H]DPCPX from human cloned adenosine A2B receptor expressed in HEK293 cells. The data set is classed as cell-based.

For data set [2], the target named is T2, Adenosine receptor A1 (Homo sapiens, UniProt P30542).
T2 sequence (P30542 whole entry): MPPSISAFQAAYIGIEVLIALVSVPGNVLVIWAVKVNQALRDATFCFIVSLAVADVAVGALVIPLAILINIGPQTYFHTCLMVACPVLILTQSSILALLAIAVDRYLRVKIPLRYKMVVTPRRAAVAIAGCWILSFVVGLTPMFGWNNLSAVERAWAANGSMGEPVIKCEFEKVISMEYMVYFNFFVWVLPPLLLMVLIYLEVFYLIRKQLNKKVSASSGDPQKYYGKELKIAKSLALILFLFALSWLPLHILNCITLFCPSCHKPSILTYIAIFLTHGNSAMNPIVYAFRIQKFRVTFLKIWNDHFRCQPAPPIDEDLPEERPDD
Kind of data set: Displacement of [3H]DPCPX from human cloned adenosine A1 receptor expressed in CHO cells. The data set is classed as cell-based.

Data set [3] concerns HeLa. In words: Selectivity index, ratio of Ki for human cloned adenosine A2A receptor expressed in human HeLa cells to Ki for human cloned adenosine A2B receptor expressed in HEK293 cells. Format: cell-based. The gist of the method:
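SI is the ratio of Ki values. […] A1 in CHO cells: [3H]DPCPX 2 nM. A2A in HeLa cells: [3H]ZM241385 3 nM. A2B in HEK-293 cells: [3H]DPCPX 25 nM. A3 in HeLa cells: [3H]NECA 30 nM. Filtration and scintillation counting.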

For data set [4], the target named is T3, Adenosine receptor A3 (Homo sapiens, UniProt P0DMS8). Kind of data set: Displacement of [3H]NECA from human cloned adenosine A3 receptor expressed in human HeLa cells. Format: cell-based.
T3 sequence (P0DMS8 whole entry): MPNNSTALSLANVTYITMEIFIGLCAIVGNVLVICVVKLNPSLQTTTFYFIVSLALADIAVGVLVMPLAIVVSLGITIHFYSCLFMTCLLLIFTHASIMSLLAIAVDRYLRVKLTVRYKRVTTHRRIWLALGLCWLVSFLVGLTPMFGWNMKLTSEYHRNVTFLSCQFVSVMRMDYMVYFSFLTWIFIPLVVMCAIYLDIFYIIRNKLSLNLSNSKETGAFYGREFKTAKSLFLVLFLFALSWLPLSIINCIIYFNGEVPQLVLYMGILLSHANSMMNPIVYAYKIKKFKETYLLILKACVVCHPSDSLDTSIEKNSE
Data set [5] has as its target T4, Adenosine receptor A2a (Homo sapiens, UniProt P29274). Kind of data set: Displacement of [3H]ZM241385 from human cloned adenosine A2A receptor expressed in human HeLa cells. The data set is classed as cell-based.
The target of data set [6] is T4, Adenosine receptor A2a. In words: Displacement of [3H]ZM241385 from human cloned adenosine A2A receptor expressed in human HeLa cells at 1 uM. Format: cell-based. The procedure, abridged:
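HeLa membranes (10 µg) in 50 mM Tris–HCl, 1 mM EDTA, 10 mM MgCl2, 2 U/mL adenosine deaminase, pH 7.4; 3 nM [3H]ZM241385, 25 °C; NECA for nonspecific binding; filtration with 4× ice-cold washes, scintillation counting; percent radioligand displacement at 1 µM.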

Data set [7] addresses T3, Adenosine receptor A3. In words: Displacement of [3H]NECA from human cloned adenosine A3 receptor expressed in human HeLa cells at 1 uM. Format: cell-based.
Data set [8] in a line: Solubility in 50 mM Tris/HCl buffer at pH 7.4 by turbidimetric method. The data set is classed as physicochemical. The gist of the method: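 DMSO stock added stepwise (about 14 additions) to 50 mM Tris/HCl pH 7.4 at room temperature, final DMSO below 5%; precipitation detected as UV absorbance rise at 600–800 nm; solubility limit from bilinear fit of absorbance versus DMSO.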

Data set [9] in a line: Methanol-water partition coefficient, log K by RP-HPLC. Format: physicochemical. The procedure, abridged: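 Reverse-phase HPLC with water–methanol 40/60 (v/v) mobile phase at 1.0 ml/min; dead time from KI in methanol; retention times in minutes; log k from capacity factor taken as lipophilicity index.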

≈ marks a conversion by molar mass, not a printed value.

T4 sequence (P29274 whole entry): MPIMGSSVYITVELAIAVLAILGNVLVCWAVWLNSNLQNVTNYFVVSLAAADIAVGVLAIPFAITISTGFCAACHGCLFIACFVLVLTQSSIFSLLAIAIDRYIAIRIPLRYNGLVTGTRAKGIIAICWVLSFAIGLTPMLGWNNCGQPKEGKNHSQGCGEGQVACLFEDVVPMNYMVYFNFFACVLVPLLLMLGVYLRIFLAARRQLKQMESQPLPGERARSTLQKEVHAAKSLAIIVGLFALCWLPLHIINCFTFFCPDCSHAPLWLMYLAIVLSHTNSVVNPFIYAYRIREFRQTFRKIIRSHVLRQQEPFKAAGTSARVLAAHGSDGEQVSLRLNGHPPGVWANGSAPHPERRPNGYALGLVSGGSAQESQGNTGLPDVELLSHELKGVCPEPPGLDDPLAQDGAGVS

Take `CCCn1c(=O)c2[nH]c(-c3ccc(S(C)(=O)=O)cc3)c(O)c2n(CCC)c1=O`: the Ki in data set [1] is 6.5 nM; in [2] it was 63 nM; in [4], 295 nM; in data set [5], 28 nM. Besides, the Ratio Ki in data set [3] is 4.3.

Regarding `CCCn1c(=O)c2[nH]c(-c3ccc(C(C)=O)cc3)c(O)c2n(CCC)c1=O`, the figures for the inhibitory constant (Ki) in [1] and in [5] were 71 nM and 324 nM, respectively. Also, the Ratio Ki in [3] was found to be 4.6.

`CCCn1c(=O)c2c(cc(-c3ccccc3)n2O)n(CCC)c1=O`: the inhibition in data set [6] stood at 32%; in [7] it was 30%. The inhibition constant Ki in data set [1] worked out at 676 nM; in data set [2], 25 nM.

With `CCCn1c(=O)c2[nH]c(-c3ccc(OC)cc3)cc2n(CCC)c1=O`, the results for the Ki in data set [1] and in data set [5] were 490 nM and 199 nM, respectively. In data set [8], this molecule returned a solubility (kinetic) of 28 µg/mL (≈ 82 µM). Moreover, the Ratio Ki in data set [3] came to 0.41. For the same molecule, the “log K” value in data set [9] is 0.71.

Turning to `CCCn1c(=O)c2[nH]c(-c3ccc(S(C)(=O)=O)cc3)c(O)c2n(C)c1=O`, the Ki in data set [1] is 64 nM; in data set [2], 240 nM; in [5], 468 nM. Moreover, the Ratio Ki in [3] was 7.3. This molecule had an inhibition in data set [7] of 7%.

As to `CCCn1c(=O)c2[nH]c(-c3ccc(N)cc3)c(O)c2n(CCC)c1=O`, the results for the Ki in data set [1] and in data set [5] were 19 nM and 166 nM, respectively. Moreover, the solubility (kinetic) in data set [8] came out at 30 µg/mL (≈ 87.6 µM). The Ratio Ki in data set [3] came out at 8.7. The “log K” value in data set [9] is listed as 0.96.

Regarding `CCCn1c(=O)c2[nH]c(-c3ccc(O)cc3)c(O)c2n(CCC)c1=O`, the figures for the inhibition constant (Ki) in [1] and in data set [5] were 11 nM and 118 nM, respectively. In addition, in [3], the Ratio Ki stood at 10.7.

On to `Cn1c(=O)c2[nH]c(-c3ccccc3)cc2n(C)c1=O`, for which the inhibitory constant (Ki) in data set [1] worked out at 182 nM; in [5], 479 nM. Further, the Ratio Ki in data set [3] stood at 2.6.

With `CCCn1c(=O)c2[nH]c(-c3ccccc3)cc2n(CCC)c1=O`, the Ki was 229 nM in data set [1], 34 nM in [2], 96 nM in [4] and 646 nM in [5]. In addition, in data set [3], the Ratio Ki worked out at 2.8.

With `CCCn1c(=O)c2[nH]c(-c3ccco3)c(OS(=O)(=O)O)c2n(CCC)c1=O`, the Ki turned out to be 35 nM in [1] and 408 nM in [5]. For the same molecule, the Ratio Ki in data set [3] was found to be 11.7.

Consider `Cc1ccc(-c2cc3c(c(=O)n(C)c(=O)n3C)n2O)cc1`, for which the inhibition in data set [6] is 8%. The molecule further came in with a Ki in [1] of 2240 nM.

Turning to `CCCn1c(=O)c2[nH]c(-c3ccc(N)cc3)cc2n(CCC)c1=O`, the Ki in data set [1] worked out at 8.9 nM; in [5], 162 nM. The kinetic solubility in data set [8] was 6 µg/mL (≈ 18.4 µM). The Ratio Ki in data set [3] came out at 18.2. Moreover, the “log K” value in data set [9] is given as 1.21.

Take `CCCn1c(=O)c2[nH]c(-c3ccc(C(=O)O)cc3)c(O)c2n(CCC)c1=O`: the Ki is 338 nM in data set [1] and 933 nM in [5]. For the same molecule, the Ratio Ki in [3] was found to be 2.8.

For the molecule `CCCn1c(=O)c2c(cc(-c3ccc(C)cc3)n2O)n(CCC)c1=O`, the inhibition constant Ki was determined as 589 nM in data set [1] and 398 nM in [5]. Moreover, in [3], the Ratio Ki came to 0.66.

As for `Cc1ccc(-c2[nH]c3c(=O)n(C)c(=O)n(C)c3c2O)cc1`, the Ki in data set [1] stood at 513 nM; in data set [5] it was 2450 nM. Besides, the Ratio Ki in data set [3] came out at 4.8.

As to `CCCn1c(=O)c2[nH]c(-c3ccc(OCC(=O)Nc4ccc(Br)cc4)cc3)cc2n(CCC)c1=O`, the figures for the Ki in [2] and in data set [4] were 21 nM and 199 nM, respectively. The Ratio Ki in [3] came out at 14.

`Cn1c(=O)c2c(cc(-c3ccccc3)n2O)n(C)c1=O` showed an inhibition in data set [6] of 12%. Affinity in [1] was put at a Ki of 1660 nM.

Consider `CCCn1c(=O)c2[nH]c(-c3ccc(C)cc3)c(O)c2n(CCC)c1=O`, for which the Ki in data set [1] and in data set [5] was 89 nM in each case. In [8], this molecule gave a solubility (kinetic) of 30 µg/mL (≈ 87.9 µM). Besides, the Ratio Ki in [3] was determined as 1. Moreover, the “log K” value in [9] is recorded as 0.83.

As to `CCCn1c(=O)c2c(cc(-c3ccc(O)cc3)n2O)n(CCC)c1=O`, the Ki in data set [1] was 115 nM; in [5], 102 nM. Moreover, in [3], the Ratio Ki turned out to be 0.89.

`CCCn1c(=O)c2[nH]c(-c3ccc(OC)cc3)c(O)c2n(CCC)c1=O`: the Ki was 24 nM in [1] and 148 nM in data set [5]. In addition, the solubility (kinetic) in data set [8] was determined as 120 µg/mL (≈ 336 µM). Moreover, the Ratio Ki in data set [3] turned out to be 6.2. In [9], the “log K” value was determined as 0.51.

Take `CCCn1c(=O)c2[nH]c(-c3ccco3)c(O)c2n(CCC)c1=O`: the inhibition constant Ki in [1] was determined as 23 nM; in data set [5], 104 nM. Besides, the Ratio Ki in data set [3] was 4.5.

As for `Cn1c(=O)c2[nH]c(-c3ccccc3)c(O)c2n(C)c1=O`, the Ki came out at 288 nM in [1] and 1470 nM in data set [5]. Also, the Ratio Ki in data set [3] came out at 5.1.

In the case of `CCCn1c(=O)c2c(cc(-c3ccc(N)cc3)n2O)n(CCC)c1=O`, the inhibitory constant (Ki) turned out to be 155 nM in data set [1] and 240 nM in data set [5]. For the same molecule, the Ratio Ki in data set [3] came out at 1.5.

For `Cn1c(=O)c2[nH]c(-c3ccc(S(C)(=O)=O)cc3)c(O)c2n(C)c1=O`, the Ki in data set [1] was found to be 68 nM; in data set [5], 692 nM. Further, the Ratio Ki in data set [3] was found to be 10.2.

In turn, `CCCn1c(=O)c2[nH]c(-c3ccc(OCC(=O)N4CCN(Cc5ccccc5)CC4)cc3)cc2n(CCC)c1=O` returned a solubility (kinetic) in [8] of 2 µg/mL (≈ 3.68 µM). The molecule further registered an inhibition constant Ki in [2] of 43 nM. Further, the Ratio Ki in data set [3] came to 42. Further, in data set [9], the “log K” value amounted to 0.93. The molecule also had an inhibition in data set [7] of 5%.

Consider `CCCn1c(=O)c2[nH]c(-c3ccc(C)cc3)cc2n(CCC)c1=O`, for which the Ki turned out to be 199 nM in data set [1] and 631 nM in [5]. For the same molecule, the solubility (kinetic) in [8] is 6 µg/mL (≈ 18.4 µM). Also, the Ratio Ki in data set [3] was 3.2. In addition, the “log K” value in data set [9] came out at 0.97.

`CCCn1c(=O)c2[nH]c(-c3ccc([N+](=O)[O-])cc3)c(O)c2n(CCC)c1=O`: the Ki in data set [1] was determined as 50 nM; in data set [5], 145 nM. The Ratio Ki in data set [3] stood at 2.9.

Regarding `CCCn1c(=O)c2c(cc(-c3ccc(OC)cc3)n2O)n(CCC)c1=O`, the Ki amounted to 479 nM in data set [1] and 631 nM in data set [5]. In data set [3], the Ratio Ki amounted to 1.3.

With `Cc1ccc(-c2cc3c([nH]2)c(=O)n(C)c(=O)n3C)cc1`, the inhibition constant Ki worked out at 457 nM in [1] and 126 nM in [5]. The Ratio Ki in [3] came to 0.28.

`CCCn1c(=O)c2[nH]c(-c3ccc(O)cc3)cc2n(CCC)c1=O`: the Ki in data set [1] came to 44 nM; in [5], 48 nM. Further, the Ratio Ki in data set [3] was 1.1.

On to `CCCn1c(=O)c2[nH]c(-c3ccccc3)c(O)c2n(CCC)c1=O`, for which the inhibition constant Ki in data set [1] amounted to 54 nM; in data set [2] it was 83 nM; in [4], 182 nM; in data set [5], 50 nM. Further, in data set [3], the Ratio Ki came out at 0.93.
